How the values were obtained:
[1] = molecular target: Toll-like receptor 1/2 (Homo sapiens, UniProt O60603+Q15399); assay: Agonist activity at TLR1/TLR2 in human THP-1 derived macrophages assessed as stimulation of TNF alpha release measured for 4 hrs by ELISA based assay relative to diprovocim-1; type: cell-based; set-up: Activity: concentration or dose not given beside the values
Procedure, shortened: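 THP-1 cells differentiated with 100 nM PMA in RPMI/10% FBS for 24 h, washed, then rested 24 h in fresh medium. Seeded at 0.5 × 10⁵ cells/well and exposed to graded compound concentrations for 4 h, with final DMSO held at 0.1%. LPS served as positive control and DMSO as negative control. Supernatant human TNF-α was read by ELISA. EC50 from duplicate means.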

[2] = molecular target: Toll-like receptor 1/2 (Mus musculus) (UniProt Q9QUN7+Q9EPQ1); assay: Agonist activity at TLR1/TLR2 in wild type C57BL/6J mouse macrophages assessed as stimulation of TNF alpha release measured for 4 hrs by ELISA based assay relative to diprovocim-1; type: cell-based; set-up: Activity: concentration or dose not given beside the values; settings: Macrophage
Procedure, shortened: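 Thioglycolate-elicited peritoneal macrophages from wild type C57BL/6J mice, harvested by PBS lavage 4 d after i.p. 4% thioglycolate. Cultured in DMEM/10% FBS at 37 °C, 5% CO2, seeded at 1 × 10⁵ cells/well and exposed to graded compound concentrations for 4 h, with final DMSO ≤0.5% held constant. LPS served as positive control. Supernatant mouse TNF-α was read by ELISA. EC50 from duplicate means.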

| Activity ([1]; filed as agonist) [%] | Activity ([2]; filed as agonist) [%] | Activity [1] [%] | Activity [2] [%] | Compound |
| --- | --- | --- | --- | --- |
| 100 | 220 | – | – | CC(C)(C)OC(=O)NNC(=O)OCCCCCCCCCCCCNC(=O)[C@@H]1CN(C(=O)c2ccc(C(=O)N3C[C@@H](C(=O)N[C@H]4C[C@@H]4c4ccccc4)[C@H](C(=O)N[C@H]4C[C@@H]4c4ccccc4)C3)cc2)C[C@H]1C(=O)N[C@H]1C[C@@H]1c1ccccc1 |
| 100 | 220 | – | – | CC(C)(C)OC(=O)NC1(C(=O)OCCCCCCCCCCCCNC(=O)[C@@H]2CN(C(=O)c3ccc(C(=O)N4C[C@@H](C(=O)N[C@H]5C[C@@H]5c5ccccc5)[C@H](C(=O)N[C@H]5C[C@@H]5c5ccccc5)C4)cc3)C[C@H]2C(=O)N[C@H]2C[C@@H]2c2ccccc2)CC1 |
| 110 | 110 | – | – | CC(C)(C)C(=O)NCC(=O)OCCCCCCCCCCCCNC(=O)[C@@H]1CN(C(=O)c2ccc(C(=O)N3C[C@@H](C(=O)N[C@H]4C[C@@H]4c4ccccc4)[C@H](C(=O)N[C@H]4C[C@@H]4c4ccccc4)C3)cc2)C[C@H]1C(=O)N[C@H]1C[C@@H]1c1ccccc1 |
| 90 | 90 | – | – | COC(=O)CNC(=O)OCCCCCCCCCCCCNC(=O)[C@@H]1CN(C(=O)c2ccc(C(=O)N3C[C@@H](C(=O)N[C@H]4C[C@@H]4c4ccccc4)[C@H](C(=O)N[C@H]4C[C@@H]4c4ccccc4)C3)cc2)C[C@H]1C(=O)N[C@H]1C[C@@H]1c1ccccc1 |
| 100 | 140 | – | – | CC[C@H](C)[C@H](NC(=O)OC(C)(C)C)C(=O)OCCCCCCCCCCCCNC(=O)[C@@H]1CN(C(=O)c2ccc(C(=O)N3C[C@@H](C(=O)N[C@H]4C[C@@H]4c4ccccc4)[C@H](C(=O)N[C@H]4C[C@@H]4c4ccccc4)C3)cc2)C[C@H]1C(=O)N[C@H]1C[C@@H]1c1ccccc1 |
| 100 | 180 | – | – | CC(C)[C@H](NC(=O)OC(C)(C)C)C(=O)OCCCCCCCCCCCCNC(=O)[C@@H]1CN(C(=O)c2ccc(C(=O)N3C[C@@H](C(=O)N[C@H]4C[C@@H]4c4ccccc4)[C@H](C(=O)N[C@H]4C[C@@H]4c4ccccc4)C3)cc2)C[C@H]1C(=O)N[C@H]1C[C@@H]1c1ccccc1 |
| 100 | 140 | – | – | O=C(CO)OCCCCCCCCCCCCNC(=O)[C@@H]1CN(C(=O)c2ccc(C(=O)N3C[C@@H](C(=O)N[C@H]4C[C@@H]4c4ccccc4)[C@H](C(=O)N[C@H]4C[C@@H]4c4ccccc4)C3)cc2)C[C@H]1C(=O)N[C@H]1C[C@@H]1c1ccccc1 |
| 100 | 270 | – | – | CC(C)(C)OC(=O)COCCCCCCCCCCCCNC(=O)[C@@H]1CN(C(=O)c2ccc(C(=O)N3C[C@@H](C(=O)N[C@H]4C[C@@H]4c4ccccc4)[C@H](C(=O)N[C@H]4C[C@@H]4c4ccccc4)C3)cc2)C[C@H]1C(=O)N[C@H]1C[C@@H]1c1ccccc1 |
| 100 | 110 | – | – | CN(CC(=O)OCCCCCCCCCCCCNC(=O)[C@@H]1CN(C(=O)c2ccc(C(=O)N3C[C@@H](C(=O)N[C@H]4C[C@@H]4c4ccccc4)[C@H](C(=O)N[C@H]4C[C@@H]4c4ccccc4)C3)cc2)C[C@H]1C(=O)N[C@H]1C[C@@H]1c1ccccc1)C(=O)OC(C)(C)C |
| 110 | 120 | – | – | NC(=O)CCCCCCCCCCCNC(=O)[C@@H]1CN(C(=O)c2ccc(C(=O)N3C[C@@H](C(=O)N[C@H]4C[C@@H]4c4ccccc4)[C@H](C(=O)N[C@H]4C[C@@H]4c4ccccc4)C3)cc2)C[C@H]1C(=O)N[C@H]1C[C@@H]1c1ccccc1 |
| 120 | 250 | – | – | O=C(CNC(=O)C(=O)O)OCCCCCCCCCCCCNC(=O)[C@@H]1CN(C(=O)c2ccc(C(=O)N3C[C@@H](C(=O)N[C@H]4C[C@@H]4c4ccccc4)[C@H](C(=O)N[C@H]4C[C@@H]4c4ccccc4)C3)cc2)C[C@H]1C(=O)N[C@H]1C[C@@H]1c1ccccc1 |
| 100 | 150 | – | – | CSCC[C@H](NC(=O)OC(C)(C)C)C(=O)OCCCCCCCCCCCCNC(=O)[C@@H]1CN(C(=O)c2ccc(C(=O)N3C[C@@H](C(=O)N[C@H]4C[C@@H]4c4ccccc4)[C@H](C(=O)N[C@H]4C[C@@H]4c4ccccc4)C3)cc2)C[C@H]1C(=O)N[C@H]1C[C@@H]1c1ccccc1 |
| 100 | 100 | – | – | NCC(=O)OCCCCCCCCCCCCNC(=O)[C@@H]1CN(C(=O)c2ccc(C(=O)N3C[C@@H](C(=O)N[C@H]4C[C@@H]4c4ccccc4)[C@H](C(=O)N[C@H]4C[C@@H]4c4ccccc4)C3)cc2)C[C@H]1C(=O)N[C@H]1C[C@@H]1c1ccccc1 |

Continued, compound first:

| Compound | Activity ([1]; filed as agonist) [%] | Activity ([2]; filed as agonist) [%] | Activity [1] [%] | Activity [2] [%] |
| --- | --- | --- | --- | --- |
| O=C(CNC(=O)OCC(Cl)(Cl)Cl)OCCCCCCCCCCCCNC(=O)[C@@H]1CN(C(=O)c2ccc(C(=O)N3C[C@@H](C(=O)N[C@H]4C[C@@H]4c4ccccc4)[C@H](C(=O)N[C@H]4C[C@@H]4c4ccccc4)C3)cc2)C[C@H]1C(=O)N[C@H]1C[C@@H]1c1ccccc1 | 100 | 300 | – | – |
| CNC(=O)CCCCCCCCCCCNC(=O)[C@@H]1CN(C(=O)c2ccc(C(=O)N3C[C@@H](C(=O)N[C@H]4C[C@@H]4c4ccccc4)[C@H](C(=O)N[C@H]4C[C@@H]4c4ccccc4)C3)cc2)C[C@H]1C(=O)N[C@H]1C[C@@H]1c1ccccc1 | 120 | 150 | – | – |
| C#CCN(C)CC(=O)OCCCCCCCCCCCCNC(=O)[C@@H]1CN(C(=O)c2ccc(C(=O)N3C[C@@H](C(=O)N[C@H]4C[C@@H]4c4ccccc4)[C@H](C(=O)N[C@H]4C[C@@H]4c4ccccc4)C3)cc2)C[C@H]1C(=O)N[C@H]1C[C@@H]1c1ccccc1 | 40 | 100 | – | – |
| CC(C)(C)OC(=O)NCC(=O)NCC(=O)OCCCCCCCCCCCCNC(=O)[C@@H]1CN(C(=O)c2ccc(C(=O)N3C[C@@H](C(=O)N[C@H]4C[C@@H]4c4ccccc4)[C@H](C(=O)N[C@H]4C[C@@H]4c4ccccc4)C3)cc2)C[C@H]1C(=O)N[C@H]1C[C@@H]1c1ccccc1 | 110 | 110 | – | – |
| CC(C)(C)OC(=O)N[C@@H](CCC(=O)OCc1ccccc1)C(=O)OCCCCCCCCCCCCNC(=O)[C@@H]1CN(C(=O)c2ccc(C(=O)N3C[C@@H](C(=O)N[C@H]4C[C@@H]4c4ccccc4)[C@H](C(=O)N[C@H]4C[C@@H]4c4ccccc4)C3)cc2)C[C@H]1C(=O)N[C@H]1C[C@@H]1c1ccccc1 | 100 | 210 | – | – |
| O=C(COCc1ccccc1)OCCCCCCCCCCCCNC(=O)[C@@H]1CN(C(=O)c2ccc(C(=O)N3C[C@@H](C(=O)N[C@H]4C[C@@H]4c4ccccc4)[C@H](C(=O)N[C@H]4C[C@@H]4c4ccccc4)C3)cc2)C[C@H]1C(=O)N[C@H]1C[C@@H]1c1ccccc1 | 130 | 220 | – | – |
| CC(C)(C)OC(=O)c1ccc(C(=O)NCC(=O)OCCCCCCCCCCCCNC(=O)[C@@H]2CN(C(=O)c3ccc(C(=O)N4C[C@@H](C(=O)N[C@H]5C[C@@H]5c5ccccc5)[C@H](C(=O)N[C@H]5C[C@@H]5c5ccccc5)C4)cc3)C[C@H]2C(=O)N[C@H]2C[C@@H]2c2ccccc2)cc1 | 100 | 130 | – | – |
| O=C(CNC(=O)OCc1ccccc1)OCCCCCCCCCCCCNC(=O)[C@@H]1CN(C(=O)c2ccc(C(=O)N3C[C@@H](C(=O)N[C@H]4C[C@@H]4c4ccccc4)[C@H](C(=O)N[C@H]4C[C@@H]4c4ccccc4)C3)cc2)C[C@H]1C(=O)N[C@H]1C[C@@H]1c1ccccc1 | 100 | 410 | – | – |
| CC(C)(C)OC(=O)CCOCCOCCOCCNC(=O)CCCCCCCCCCCNC(=O)[C@@H]1CN(C(=O)c2ccc(C(=O)N3C[C@@H](C(=O)N[C@H]4C[C@@H]4c4ccccc4)[C@H](C(=O)N[C@H]4C[C@@H]4c4ccccc4)C3)cc2)C[C@H]1C(=O)N[C@H]1C[C@@H]1c1ccccc1 | 100 | 140 | – | – |
| CC(C)(C)Oc1ccc(C(=O)OCCCCCCCCCCCCNC(=O)[C@@H]2CN(C(=O)c3ccc(C(=O)N4C[C@@H](C(=O)N[C@H]5C[C@@H]5c5ccccc5)[C@H](C(=O)N[C@H]5C[C@@H]5c5ccccc5)C4)cc3)C[C@H]2C(=O)N[C@H]2C[C@@H]2c2ccccc2)cc1 | – | 150 | < 50 | – |
| O=C(OCCCCCCCCCCCCNC(=O)[C@@H]1CN(C(=O)c2ccc(C(=O)N3C[C@@H](C(=O)N[C@H]4C[C@@H]4c4ccccc4)[C@H](C(=O)N[C@H]4C[C@@H]4c4ccccc4)C3)cc2)C[C@H]1C(=O)N[C@H]1C[C@@H]1c1ccccc1)c1ccc(O)cc1 | 100 | 540 | – | – |
| O=C(O)CCCCCCCCCCCNC(=O)[C@@H]1CN(C(=O)c2ccc(C(=O)N3C[C@@H](C(=O)N[C@H]4C[C@@H]4c4ccccc4)[C@H](C(=O)N[C@H]4C[C@@H]4c4ccccc4)C3)cc2)C[C@H]1C(=O)N[C@H]1C[C@@H]1c1ccccc1 | 100 | 110 | – | – |
| O=C(NCCCCCCCCCCCCO)[C@@H]1CN(C(=O)c2ccc(C(=O)N3C[C@@H](C(=O)N[C@H]4C[C@@H]4c4ccccc4)[C@H](C(=O)N[C@H]4C[C@@H]4c4ccccc4)C3)cc2)C[C@H]1C(=O)N[C@H]1C[C@@H]1c1ccccc1 | 90 | 110 | – | – |
| O=C(O)CNC(=O)CCCCCCCCCCCNC(=O)[C@@H]1CN(C(=O)c2ccc(C(=O)N3C[C@@H](C(=O)N[C@H]4C[C@@H]4c4ccccc4)[C@H](C(=O)N[C@H]4C[C@@H]4c4ccccc4)C3)cc2)C[C@H]1C(=O)N[C@H]1C[C@@H]1c1ccccc1 | 110 | – | – | 30 |
| CC(C)(C)OC(=O)NCCOCCOCCOCCOCCC(=O)OCCCCCCCCCCCCNC(=O)[C@@H]1CN(C(=O)c2ccc(C(=O)N3C[C@@H](C(=O)N[C@H]4C[C@@H]4c4ccccc4)[C@H](C(=O)N[C@H]4C[C@@H]4c4ccccc4)C3)cc2)C[C@H]1C(=O)N[C@H]1C[C@@H]1c1ccccc1 | 90 | 150 | – | – |
| C#CCCCCCCCCCCCCNC(=O)[C@@H]1CN(C(=O)c2ccc(C(=O)N3C[C@@H](C(=O)N[C@H]4C[C@@H]4c4ccccc4)[C@H](C(=O)N[C@H]4C[C@@H]4c4ccccc4)C3)cc2)C[C@H]1C(=O)N[C@H]1C[C@@H]1c1ccccc1 | 120 | 180 | – | – |

Source: ChEMBL document CHEMBL5143728, “Next-Generation Diprovocims with Potent Human and Murine TLR1/TLR2 Agonist Activity That Activate the Innate and Adaptive Immune Response” (J Med Chem, 2022)
